Data published in ChEMBL document CHEMBL1123248, “Chiral DNA gyrase inhibitors. 1. Synthesis and antimicrobial activity of the enantiomers of 6-fluoro-7-(1-piperazinyl)-1-(2'-trans-phenyl-1'-cyclopropyl)-1, 4-dihydro-4-oxoquinoline-3-carboxylic acid” (1986).
Converted amounts (≈) assume the structure as drawn.

Experiments:
Type in all cases: functional
Acinetobacter [1] = test: The compound was tested for its antimicrobial activity against Acinetobacter sp. CMX 669 (A) strain.
In short: (§1)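 MIC by twofold serial agar dilution in brain-heart infusion agar.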

[2] = tested on: Staphylococcus epidermidis; test: The compound was tested for its antimicrobial activity against Staphylococcus epidermidis 3519 (Se) strain.; in short: as §1
Escherichia coli [3] = test: (§2) The compound was tested for its antimicrobial activity against Escherichia coli juhl (Ec) strain.; in short: as §1
Enterococcus faecium [4] = test: The compound was tested for its antimicrobial activity against Streptococcus faecium ATCC 8043 (Sf) strain.; in short: as §1
Streptococcus pyogenes [5] = test: The compound was tested for its antimicrobial activity against Streptococcus pyogenes 930 (Sp) strain.; in short: as §1
Staphylococcus aureus [6] = test: The compound was tested for its antimicrobial activity against Staphylococcus aureus CMX 68613 (Sa) strain.; in short: as §1
Klebsiella aerogenes [7] = test: The compound was tested for its antimicrobial activity against Enterobacter aerogenes ATCC 13048 (Ea) strain.; in short: as §1
Pseudomonas aeruginosa [8] = test: The compound was tested evaluated for its antimicrobial activity against Pseudomonas aeruginosa ( Pa(K)) strain.; in short: as §1
Pseudomonas aeruginosa [9] = test: The compound was tested evaluated for its antimicrobial activity against Pseudomonas aeruginosa A5007 (Pa(5)) strain.
In short: (§3)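 MICs were determined by twofold agar dilution on brain-heart infusion agar.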

Staphylococcus aureus [10] = test: The compound was tested for its antimicrobial activity against Staphylococcus aureus ATCC 6538P (Sa(A)) strain; in short: as §3
Micrococcus luteus [11] = test: The compound was tested for inhibition constant against DNA gyrase isolated from micrococcus luteus
Streptococcus pyogenes [12] = test: The compound was tested for its antimicrobial activity against Streptococcus pyogenes 930 (Sp) strain; in short: as §3
[13] = tested on: Staphylococcus epidermidis; test: (§4) The compound was tested for its antimicrobial activity against Staphylococcus epidermidis 3519 (Se) strain; in short: as §1
Pseudomonas aeruginosa [14] = test: The compound was tested evaluated for its antimicrobial activity against Pseudomonas aeruginosa ( Pa(K)) strain; in short: as §3
Escherichia coli [15] = test: The compound was tested for inhibition constant against DNA gyrase isolated from Escherichia coli
Micrococcus luteus [16] = test: The compound was tested for its antimicrobial activity against Micrococcus luteus (MI) strain; in short: as §3
Enterococcus faecium [17] = test: The compound was tested for its antimicrobial activity against Streptococcus faecium ATCC 8043 (Sf) strain; in short: as §3
Acinetobacter [18] = test: The compound was tested for its antimicrobial activity against Acinetobacter sp. CMX 669 (A) strain; in short: as §3
Escherichia coli [19] = test: as §2; in short: as §3; remark: listed apart in the source
Klebsiella pneumoniae [20] = test: The compound was tested for its antimicrobial activity against Klebsiella pneumoniae 8045 (Kp) strain; in short: as §3
Staphylococcus aureus [21] = test: The compound was tested for its antimicrobial activity against Staphylococcus aureus CMX 68613 (Sa) strain; in short: as §3
Escherichia coli [22] = test: The compound was tested for its antimicrobial activity against Escherichia coli juhl (Ec) strain; in short: as §3
Pseudomonas aeruginosa [23] = test: The compound was tested evaluated for its antimicrobial activity against Pseudomonas aeruginosa A5007 (Pa(5)) strain; in short: as §1
[24] = tested on: Staphylococcus epidermidis; test: as §4; in short: as §3; remark: listed apart in the source
Klebsiella aerogenes [25] = test: The compound was tested for its antimicrobial activity against Enterobacter aerogenes ATCC 13048 (Ea) strain; in short: as §3
Klebsiella pneumoniae [26] = test: microbe, parasite or virus in culture
[27] = Staphylococcus aureus, ATCC 6538P, read-out: MIC
[28] = Streptococcus pyogenes, read-out: MIC
[29] = Pseudomonas aeruginosa, read-out: MIC
[30] = Enterococcus faecium, ATCC 8043, read-out: MIC
[31] = Staphylococcus aureus, read-out: MIC
[32] = Escherichia coli, read-out: MIC
[33] = Klebsiella aerogenes, ATCC 13048, read-out: MIC

Row | SMILES | MIC (Pseudomonas aeruginosa [9]) [µg/mL] | MIC (Micrococcus luteus [16]) [µg/mL] | MIC (Acinetobacter [18]) [µg/mL] | MIC (Klebsiella pneumoniae [20]) [µg/mL] | MIC [2] [µg/mL] | MIC (Staphylococcus aureus [6]) [µg/mL] | MIC (Klebsiella aerogenes [7]) [µg/mL] | MIC (Staphylococcus aureus [10]; [27]) [µg/mL] | Ki (Micrococcus luteus [11]; Micrococcus luteus) [µg/mL] | MIC (Streptococcus pyogenes [12]; [28]) [µg/mL] | MIC [13] [µg/mL] | MIC (Pseudomonas aeruginosa [14]; [29]) [µg/mL] | Ki (Escherichia coli [15]; Escherichia coli) [µg/mL] | MIC (Enterococcus faecium [17]; [30]) [µg/mL] | MIC (Staphylococcus aureus [21]; [31]) [µg/mL] | MIC (Escherichia coli [22]; [32]) [µg/mL] | MIC (Pseudomonas aeruginosa [23]) [µg/mL] | MIC [24] [µg/mL] | MIC (Klebsiella aerogenes [25]; [33]) [µg/mL] | Ki (Micrococcus luteus [11]) [µg/mL] | further results
1 | O=C(O)c1cn(-c2ccccc2)c2cc(N3CCNCC3)c(F)cc2c1=O | 0.78 (≈ 2.12 µM) | – | – | – | 1.56 (≈ 4.25 µM) | 0.39 (≈ 1.06 µM) | 0.39 (≈ 1.06 µM) | 0.39 (≈ 1.06 µM) | – | – | – | – | – | – | – | – | – | – | – | – | MIC (Acinetobacter [1]): 0.78 µg/mL (≈ 2.12 µM); MIC (Escherichia coli [3]): 0.2 µg/mL (≈ 0.544 µM); MIC (Enterococcus faecium [4]): 12.5 µg/mL (≈ 34 µM); MIC (Streptococcus pyogenes [5]): 1.56 µg/mL (≈ 4.25 µM); MIC (Pseudomonas aeruginosa [8]): 1.56 µg/mL (≈ 4.25 µM)
2 | CCn1cc(C(=O)O)c(=O)c2cc(F)c(N3CCNCC3)cc21 [NORFLOXACIN] | – | – | 6.2 (≈ 19.4 µM) | 0.1 (≈ 0.313 µM) | – | – | 0.2 (≈ 0.626 µM) | 0.78 (≈ 2.44 µM) | 72 (≈ 225 µM) | 3.1 (≈ 9.71 µM) | 1.56 (≈ 4.89 µM) | 0.39 (≈ 1.22 µM) | 1 (≈ 3.13 µM) | 0.78 (≈ 2.44 µM) | 0.78 (≈ 2.44 µM) | 0.1 (≈ 0.313 µM) | 0.39 (≈ 1.22 µM) | – | – | – | –
3 | O=C(O)c1cn(C2CC2)c2cc(N3CCNCC3)c(F)cc2c1=O [CIPROFLOXACIN] | – | 1.56 (≈ 4.71 µM) | 3.1 (≈ 9.36 µM) | – | – | – | – | 0.2 (≈ 0.604 µM) | 38 (≈ 115 µM) | 0.39 (≈ 1.18 µM) | – | 0.05 (≈ 0.151 µM) | 0.9 (≈ 2.72 µM) | 0.39 (≈ 1.18 µM) | 0.2 (≈ 0.604 µM) | – | 0.1 (≈ 0.302 µM) | 0.2 (≈ 0.604 µM) | 0.05 (≈ 0.151 µM) | – | –

The next lines start with results.

Row | MIC (Pseudomonas aeruginosa [9]) [µg/mL] | MIC (Micrococcus luteus [16]) [µg/mL] | MIC (Acinetobacter [18]) [µg/mL] | MIC (Klebsiella pneumoniae [20]) [µg/mL] | SMILES | MIC [2] [µg/mL] | MIC (Staphylococcus aureus [6]) [µg/mL] | MIC (Klebsiella aerogenes [7]) [µg/mL] | MIC (Staphylococcus aureus [10]; [27]) [µg/mL] | Ki (Micrococcus luteus [11]; Micrococcus luteus) [µg/mL] | MIC (Streptococcus pyogenes [12]; [28]) [µg/mL] | MIC [13] [µg/mL] | MIC (Pseudomonas aeruginosa [14]; [29]) [µg/mL] | Ki (Escherichia coli [15]; Escherichia coli) [µg/mL] | MIC (Enterococcus faecium [17]; [30]) [µg/mL] | MIC (Staphylococcus aureus [21]; [31]) [µg/mL] | MIC (Escherichia coli [22]; [32]) [µg/mL] | MIC (Pseudomonas aeruginosa [23]) [µg/mL] | MIC [24] [µg/mL] | MIC (Klebsiella aerogenes [25]; [33]) [µg/mL] | Ki (Micrococcus luteus [11]) [µg/mL] | further results
4 | > 50 | 0.39 (≈ 0.957 µM) | 6.2 (≈ 15.2 µM) | 3.1 (≈ 7.61 µM) | O=C(O)c1cn(C2C[C@@H]2c2ccccc2)c2cc(N3CCNCC3)c(F)cc2c1=O (stereo partly specified) | – | 0.78 (≈ 1.91 µM) | 12.5 (≈ 30.7 µM) | 0.78 (≈ 1.91 µM) | 9.6 (≈ 23.6 µM) | 0.78 (≈ 1.91 µM) | 1.56 (≈ 3.83 µM) | 100 (≈ 245 µM) | 12.1 (≈ 29.7 µM) | 1.56 (≈ 3.83 µM) | – | – | – | – | – | – | MIC (Escherichia coli [19]): 12.5 µg/mL (≈ 30.7 µM)
5 | – | 0.39 (≈ 0.957 µM) | 25 (≈ 61.4 µM) | 6.2 (≈ 15.2 µM) | O=C(O)c1cn(C2C[C@H]2c2ccccc2)c2cc(N3CCNCC3)c(F)cc2c1=O (stereo in doubt; 14) | – | – | – | – | – | – | – | – | – | – | – | – | > 100 | 1.56 (≈ 3.83 µM) | – | 13.7 (≈ 33.6 µM) | MIC (Streptococcus pyogenes [12]): 1.56 µg/mL (≈ 3.83 µM); Ki (Escherichia coli [15]): 15.2 µg/mL (≈ 37.3 µM); MIC (Enterococcus faecium [17]): 3.1 µg/mL (≈ 7.61 µM); MIC (Staphylococcus aureus [21]): 1.56 µg/mL (≈ 3.83 µM); MIC (Klebsiella aerogenes [25]): 50 µg/mL (≈ 123 µM); MIC (Escherichia coli [22]): 25 µg/mL (≈ 61.4 µM); MIC (Staphylococcus aureus [10]): 1.56 µg/mL (≈ 3.83 µM)
6 | > 100 | – | 100 (≈ 245 µM) | – | O=C(O)c1cn(C2C[C@H]2c2ccccc2)c2cc(N3CCNCC3)c(F)cc2c1=O (stereo in doubt; 5) | 3.1 (≈ 7.61 µM) | – | – | 3.1 (≈ 7.61 µM) | – | 3.1 (≈ 7.61 µM) | – | 100 (≈ 245 µM) | 14.2 (≈ 34.9 µM) | 6.2 (≈ 15.2 µM) | 3.1 (≈ 7.61 µM) | 50 (≈ 123 µM) | – | – | 50 (≈ 123 µM) | 38 (≈ 93.3 µM) | MIC (Pseudomonas aeruginosa [14]): 100 µg/mL (≈ 245 µM); MIC (Klebsiella pneumoniae [26]): 12.5 µg/mL (≈ 30.7 µM)
